Measured values as given in ChEMBL document CHEMBL3769403, “Carbonic anhydrase activators: Activation of the β-carbonic anhydrase from Malassezia globosa with amines and amino acids” (Bioorg Med Chem Lett, 2016).

Test system: Malassezia globosa
Settings: 10 uM

Compound | kcat [×10⁵ /s]
NCCc1c[nH]cn1 | 18.5

Test system: Malassezia globosa
Test: Activation of Malassezia globosa beta-carbonic anhydrase incubated for 15 mins prior to testing by stopped flow CO2 hydrase method
Settings: not given
Procedure, shortened: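 Recombinant M. globosa β-CA (12.1 nM in assay; enzymes 10-14 nM) preincubated with activator 15 min at room temperature. CO2 hydration followed 10 s at 25 °C by stopped-flow, phenol red 0.2 mM at 557 nm, 20 mM Tris pH 8.3, 20 mM NaClO4; CO2 0.17-17 mM. Initial velocities from the first 5-10% of at least six traces, uncatalyzed rate subtracted; KA from the competitive steady-state equation; mean of 3 assays.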

Compound | KA [µM]
N[C@@H](Cc1ccc(O)c(O)c1)C(=O)O | 8.31
Nc1ccc(C[C@H](N)C(=O)O)cc1 | 13.4
NCCc1c[nH]c2ccc(O)cc12 | 14.2
N[C@H](Cc1c[nH]cn1)C(=O)O | 18.1
NCCc1ccc(O)c(O)c1 | 9.43
N[C@H](Cc1ccc(O)c(O)c1)C(=O)O | 13.7
N[C@@H](Cc1ccc(O)cc1)C(=O)O | 15.7
CNC[C@H](O)c1ccc(O)c(O)c1 | 0.72
NCCN1CCNCC1 | 0.81
N[C@@H](Cc1ccccc1)C(=O)O | 34.1
NCCc1ccccn1 | 7.3
NCCN1CCOCC1 | 5.82
N[C@H](Cc1c[nH]c2ccccc12)C(=O)O | 12.5
N[C@@H](Cc1c[nH]c2ccccc12)C(=O)O | 10.1
N[C@H](Cc1ccc(O)cc1)C(=O)O | 25.1
N[C@H](Cc1ccccc1)C(=O)O | 10.7
NCCc1c[nH]cn1 | 10.9
NCc1ccccn1 | 6.12
N[C@@H](Cc1c[nH]cn1)C(=O)O | 29.3
